The target of assay [1] is T1, Vasopressin receptor (Rattus norvegicus) (UniProt P48974+P30560+Q00788). As to the kind of experiment: Antivasopressor potency in terms of blood pressure response in rats anesthetized with urethane and pretreated with phenoxybenzamine. The format is functional. The essentials: (§1)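 Rats anesthetized with urethane, pretreated with phenoxybenzamine; blood pressure responses recorded. USP posterior pituitary reference standard as agonist, given intravenously with antagonist. ED (nmol/kg) is the antagonist dose at which 2x units of agonist match the response to x units without antagonist, log-interpolated from doses above and below. In vivo pA2 uses assumed distribution volume 67 mL/kg.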

Assay [2] concerns the target T2, Vasopressin receptor (Rattus norvegicus, UniProt P48974+P30560+Q00788). As to the kind of experiment: Antivasopressor potency in terms of negative logarithm of the effective doses divided by the estimated volume of distribution. The format is functional. The method in brief: as §1
The target in assay [3] is T2, Vasopressin receptor. The experiment in a line: Antiantidiuretic potency in terms of negative logarithm of the effective doses divided by the estimated volume of distribution. The format is functional, Urine. The essentials:
(§2)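 Water-loaded rats under ethanol anesthesia; urine flow followed. USP posterior pituitary reference standard as agonist, all injections intravenous. Effective dose (nmol/kg) is the antagonist dose reducing the response to 2x units of agonist to that of x units alone, interpolated on a log scale between bracketing doses. pA2 = negative log of ED divided by assumed distribution volume 67 mL/kg.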

Assay [4] concerns the target T1, Vasopressin receptor (Rattus norvegicus). The experiment in a line: Antiantidiuretic potency in terms of measuring changes in urine flow in water-loaded rats under ethanol anesthesia. The format is functional. The method in brief:
as §2

Numbered stars: 1 amine (or outer) side, 2 acyl side, 3 side chain; on linkers, the order of the positions; unused ones are H or OH. Bridge positions count the residues as written; N and C are the ends. Square brackets hold non-standard residues; d marks the D form. Peptide text beside a SMILES is read from it. X1 = O=C(CC1(S[*:2])CCCCC1)[*:1]

With `CC[C@H](C)[C@@H]1NC(=O)[C@H](Cc2ccccc2)NC(=O)[C@@H](Cc2ccccc2)NC(=O)CC2(CCCCC2)SSC[C@@H](C(=O)N2CCC[C@H]2C(=O)N[C@@H](CCCN=C(N)N)C(=O)NCCN)NC(=O)[C@H](CC(N)=O)NC1=O`, the ED in assay [1] stood at 0.88 nM/kg; in assay [4], 0.55 nM/kg. Also, the pA2 – broadly, a measure of antagonist potency on a negative log scale – on Vasopressin receptor [2] was 7.89; at Vasopressin receptor [3] it was 8.11.

With `CCOc1ccc(C[C@H]2NC(=O)CC3(CCCCC3)SSC[C@@H](C(=O)NCCNC(=O)[C@H](N)CCCCN)NC(=O)[C@H](CC(N)=O)NC(=O)[C@H](C(C)C)NC(=O)[C@H](Cc3ccccc3)NC2=O)cc1`, the pA2 at Vasopressin receptor [2] is reported as 7.92; at Vasopressin receptor [3], 7.76.

Regarding `CCOc1ccc(C[C@H]2NC(=O)CC3(CCCCC3)SSC[C@@H](C(=O)NCCNC(=O)CN)NC(=O)[C@H](CC(N)=O)NC(=O)[C@H](C(C)C)NC(=O)[C@H](Cc3ccccc3)NC2=O)cc1`, the figures for the pA2 at Vasopressin receptor [2] and on Vasopressin receptor [3] were 7.61 and 6.59, respectively.

For `CCOc1ccc(C[C@H]2NC(=O)CC3(CCCCC3)SSC[C@@H](C(=O)N3CCC[C@H]3C(=O)NCCNC(=O)[C@H](N)CCCN=C(N)N)NC(=O)[C@H](CC(N)=O)NC(=O)[C@H](C(C)C)NC(=O)[C@H](Cc3ccccc3)NC2=O)cc1`, the results for the pA2 on Vasopressin receptor [2] and on Vasopressin receptor [3] were 8.15 and 7.92, respectively.

Regarding `CC[C@H](C)[C@@H]1NC(=O)[C@H](Cc2ccccc2)NC(=O)[C@@H](Cc2ccccc2)NC(=O)CC2(CCCCC2)SSC[C@@H](C(=O)N2CCC[C@H]2C(=O)N[C@@H](CCCN=C(N)N)C(=O)NCC(=O)NCCN)NC(=O)[C@H](CC(N)=O)NC1=O`, the ED in assay [1] amounted to 1.8 nM/kg; in assay [4], 0.57 nM/kg. Besides, the pA2 on Vasopressin receptor [2] is given as 7.58; at Vasopressin receptor [3], 8.1.

With `CCOc1ccc(C[C@H]2NC(=O)CC3(CCCCC3)SSC[C@@H](C(=O)NCCNC(=O)[C@H](N)CCCN)NC(=O)[C@H](CC(N)=O)NC(=O)[C@H](C(C)C)NC(=O)[C@H](Cc3ccccc3)NC2=O)cc1`, the pA2 on Vasopressin receptor [2] is given as 8.06; on Vasopressin receptor [3], 7.24.

`CCOc1ccc(C[C@H]2NC(=O)CC3(CCCCC3)SSC[C@@H](C(=O)N3CCC[C@H]3C(=O)N[C@@H](CCCN=C(N)N)C(=O)NCCN)NC(=O)[C@H](CC(N)=O)NC(=O)[C@H]([C@@H](C)CC)NC(=O)[C@H](Cc3ccccc3)NC2=O)cc1`: the figures for the ED in assay [1] and in assay [4] were 0.32 nM/kg and 0.77 nM/kg, respectively. The pA2 is recorded as 8.33 on Vasopressin receptor [2] and 8 on Vasopressin receptor [3].

Consider `CCOc1ccc(C[C@H]2NC(=O)CC3(CCCCC3)SSC[C@@H](C(=O)N3CCC[C@H]3C(=O)NCCN)NC(=O)[C@H](CC(N)=O)NC(=O)[C@H](C(C)C)NC(=O)[C@H](Cc3ccccc3)NC2=O)cc1`, for which the ED was found to be 0.75 nM/kg in assay [1] and 1.6 nM/kg in assay [4]. In addition, the pA2 is on record as 7.95 on Vasopressin receptor [2] and 7.64 on Vasopressin receptor [3].

Regarding `CCOc1ccc(C[C@H]2NC(=O)CC3(CCCCC3)SSC[C@@H](C(=O)N[C@@H](CCCN=C(N)N)C(=O)NCC(N)=O)NC(=O)[C@H](CC(N)=O)NC(=O)[C@H](C(C)C)NC(=O)[C@H](Cc3ccccc3)NC2=O)cc1`, the pA2 on Vasopressin receptor [2] is on record as 8.09; on Vasopressin receptor [3] it was 7.82.

As for `CCOc1ccc(C[C@H]2NC(=O)CC3(CCCCC3)SSC[C@@H](C(=O)N3CCC[C@H]3C(=O)N[C@@H](CCCN=C(N)N)C(=O)NCC(N)=O)NC(=O)[C@H](CC(N)=O)NC(=O)[C@H]([C@@H](C)CC)NC(=O)[C@H](Cc3ccccc3)NC2=O)cc1`, the ED in assay [1] and in assay [4] was 1.2 nM/kg throughout. Besides, the pA2 at Vasopressin receptor [2] was 7.78; on Vasopressin receptor [3], 7.75.

Turning to `CCOc1ccc(C[C@H]2NC(=O)CC3(CCCCC3)SSC[C@@H](C(=O)NCCNC(=O)[C@H](CCCN=C(N)N)NC(=O)[C@@H](N)CCCN=C(N)N)NC(=O)[C@H](CC(N)=O)NC(=O)[C@H](C(C)C)NC(=O)[C@H](Cc3ccccc3)NC2=O)cc1`, the pA2 at Vasopressin receptor [2] is listed as 7.93; on Vasopressin receptor [3], 7.61.

Regarding `CC(C)[C@@H]1NC(=O)[C@H](Cc2ccccc2)NC(=O)[C@@H](Cc2ccccc2)NC(=O)CC2(CCCCC2)SSC[C@@H](C(=O)NCCNC(=O)[C@@H](N)CCCN=C(N)N)NC(=O)[C@H](CC(N)=O)NC1=O`, the pA2 on Vasopressin receptor [2] is 7.64; at Vasopressin receptor [3], 6.91.

Take `CCOc1ccc(C[C@H]2NC(=O)CC3(CCCCC3)SSC[C@@H](C(=O)N3CCC[C@H]3C(=O)N[C@@H](CCCN=C(N)N)C(=O)NCCN)NC(=O)[C@H](CC(N)=O)NC(=O)[C@H](C(C)C)NC(=O)[C@H](Cc3ccccc3)NC2=O)cc1`: the results for the ED in assay [1] and in assay [4] were 0.69 nM/kg and 1.1 nM/kg, respectively. For the same compound, the pA2 on Vasopressin receptor [2] is 8; at Vasopressin receptor [3], 7.79.

Regarding `CC[C@@H](C)[C@H]1NC(=O)CC2(CCCCC2)SSC[C@@H](C(=O)NCCNC(=O)[C@@H](N)CCCN=C(N)N)NC(=O)[C@H](CC(N)=O)NC(=O)[C@H](C(C)C)NC(=O)[C@H](Cc2ccccc2)NC1=O`, the pA2 on Vasopressin receptor [2] was 6.16; on Vasopressin receptor [3], 5.8.

Take `CC[C@H](C)[C@@H]1NC(=O)[C@H](Cc2ccccc2)NC(=O)[C@@H](Cc2ccccc2)NC(=O)CC2(CCCCC2)SSC[C@@H](C(=O)N2CCC[C@H]2C(=O)N[C@@H](CCCN=C(N)N)C(=O)NCC(N)=O)NC(=O)[C@H](CC(N)=O)NC1=O` ([dF]FINCPRG-NH2; linker N-5 via X1): the ED in assay [1] was 0.99 nM/kg; in assay [4], 0.46 nM/kg. The results for the pA2 on Vasopressin receptor [2] and on Vasopressin receptor [3] were 7.86 and 8.24, respectively.

As to `CCOc1ccc(C[C@H]2NC(=O)CC3(CCCCC3)SSC[C@@H](C(=O)N3CCC[C@H]3C(=O)N[C@@H](CCCN=C(N)N)C(=O)NCC(N)=O)NC(=O)[C@H](CC(N)=O)NC(=O)[C@H](C(C)C)NC(=O)[C@H](Cc3ccccc3)NC2=O)cc1` ([dY](Et)FVNCPRG-NH2; linker N-5 via X1), the ED in assay [1] was found to be 0.45 nM/kg; in assay [4], 1.1 nM/kg. In addition, the pA2 at Vasopressin receptor [2] was 8.22; at Vasopressin receptor [3], 7.81.

Regarding `CCOc1ccc(C[C@H]2NC(=O)CC3(CCCCC3)SSC[C@@H](C(=O)NCCN)NC(=O)[C@H](CC(N)=O)NC(=O)[C@H](C(C)C)NC(=O)[C@H](Cc3ccccc3)NC2=O)cc1`, the pA2 on Vasopressin receptor [2] is recorded as 8.15; on Vasopressin receptor [3] it was 7.07.

Regarding `CCOc1ccc(C[C@H]2NC(=O)CC3(CCCCC3)SSC[C@@H](C(=O)N3CCC[C@H]3C(=O)N[C@@H](CCCN=C(N)N)C(=O)NCC(=O)NCCN)NC(=O)[C@H](CC(N)=O)NC(=O)[C@H](C(C)C)NC(=O)[C@H](Cc3ccccc3)NC2=O)cc1`, the values for the ED in assay [1] and in assay [4] were 0.32 nM/kg and 1.2 nM/kg, respectively. Besides, the pA2 on Vasopressin receptor [2] was 8.33; on Vasopressin receptor [3], 7.82.
